Results as given in ChEMBL document CHEMBL1130319, “Preparation, DNA binding, and in vitro cytotoxicity of a pair of enantiomeric platinum(II) complexes, [(R)- and (S)-3-aminohexahydroazepine]dichloroplatinum(II). Crystal structure of the S enantiomer” (J Med Chem, 1997).

Experiments:
Type in all cases: functional, cell-based
PC-9 [1] = test: In vitro cytotoxicity was determined by using cultures of human lung (PC9) cancer cells by SRB assay
Outline: (§1)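 Cells grown in RPMI 1640/10% FCS under 7.5% CO2, 5% O2. Seeded at 5000 cells/well for 24 h, then given complexes (saline stock diluted in medium) at final 0–200 μM for 96 h. Fixed in cold 10% TCA 30 min at 4 °C, stained with 0.4% SRB in 1% acetic acid 15 min, dye solubilized in 10 mM Tris, A570. Percent of control from 4 or 6 replicates; IR50 read from curves.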

PC-9 [2] = test: In vitro cytotoxicity was determined by using cultures of human lung (PC9) cancer cells by MTT assay
Outline: (§2)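 Monolayers in RPMI 1640 with 10% FCS, 37 °C, 7.5% CO2/5% O2/85% N2. Trypsinized, 5000 cells/well, 24 h preincubation. Complexes in 0.9% NaCl saline, final 0–200 μM, 96 h exposure; washed. MTT 1 mg/mL in FCS-free medium, 4 h at 37 °C, formazan in 2-propanol, OD 570 nm. Viability % of untreated; 4 or 6 replicates; IR50 from dose-response curves.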

DU-145 [3] = test: In vitro cytotoxicity was determined by using cultures of human prostate (DU145) cancer cells by MTT assay; outline: as §2
BL13/0 [4] = test: In vitro cytotoxicity was determined by using cultures of human bladder (BL13/0) cancer cells by SRB assay; outline: as §1
PC-9 [5] = test: In vitro cytotoxicity was determined by using cultures of human resistant lung (PC9cisR) cancer cells by MTT assay; outline: as §2
DU-145 [6] = test: In vitro cytotoxicity was determined by using cultures of human prostate (DU145) cancer cells by SRB assay; outline: as §1
PC-9 [7] = test: In vitro cytotoxicity was determined by using cultures of human resistant lung (PC9cisR) cancer cells by SRB assay; outline: as §1
BL13/0 [8] = test: In vitro cytotoxicity was determined by using cultures of human bladder (BL13/0) cancer cells by MTT assay; outline: as §2

Substance: 8,8-platinumdichloro-(6R)-1,7-diazoniabicyclo[4.2.1]nonane
- IC50 (PC-9 [1]): 11 µM
- IC50 (PC-9 [2]): 5.9 µM
- IC50 (DU-145 [3]): 2.9 µM
- IC50 (BL13/0 [4]): 7.2 µM
- IC50 (PC-9 [5]): 16 µM
- IC50 (DU-145 [6]): 3.3 µM
- IC50 (PC-9 [7]): 27.3 µM
- IC50 (BL13/0 [8]): 1.3 µM

Substance: CISPLATIN
- IC50 (PC-9 [2]): 1.4 µM
- IC50 (DU-145 [3]): 1.8 µM
- IC50 (BL13/0 [4]): 9.5 µM
- IC50 (PC-9 [5]): 11.7 µM
- IC50 (DU-145 [6]): 1 µM
- IC50 (PC-9 [7]): > 17.5 µM
- IC50 (BL13/0 [8]): 1.9 µM
